Experimental data as given in ChEMBL document CHEMBL2069182, “Discovery and optimization of a novel series of GPR142 agonists for the treatment of type 2 diabetes mellitus” (Bioorg Med Chem Lett, 2012).
pEC50, pIC50: −log10 of the molar value.

Columns and labels:
[1] = biological target: T1, Probable G-protein coupled receptor 142 (Homo sapiens) (UniProt Q7Z601); experiment: Agonist activity at human GPR142 expressed in HEK293 cells assessed as inositol phosphate accumulation using [3H]-inositol after 1 hr by scintillation counting relative to tryptophan; assay type: functional, cell-based
T1 sequence (whole entry): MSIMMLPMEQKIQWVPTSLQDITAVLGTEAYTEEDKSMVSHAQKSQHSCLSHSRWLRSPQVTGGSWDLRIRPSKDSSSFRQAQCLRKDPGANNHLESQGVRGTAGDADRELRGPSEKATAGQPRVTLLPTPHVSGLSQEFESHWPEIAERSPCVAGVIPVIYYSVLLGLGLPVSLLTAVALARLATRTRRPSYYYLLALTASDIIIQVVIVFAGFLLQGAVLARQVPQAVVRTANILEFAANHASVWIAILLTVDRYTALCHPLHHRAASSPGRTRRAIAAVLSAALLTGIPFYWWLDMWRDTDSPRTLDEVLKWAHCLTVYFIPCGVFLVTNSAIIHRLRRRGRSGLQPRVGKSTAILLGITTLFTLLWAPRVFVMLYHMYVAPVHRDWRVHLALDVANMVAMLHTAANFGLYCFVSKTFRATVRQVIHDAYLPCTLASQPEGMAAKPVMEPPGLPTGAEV
Method in brief: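 HEK293 cells on poly-D-lysine were transfected next day with 100 ng receptor plasmid/well, then labelled overnight with 1 µCi/mL [3H]-inositol in inositol-free DMEM/10% dialyzed FCS. Cells got graded compound in HBSS/0.01% BSA with 10 mM LiCl for 1 h at 37 °C. They were lysed in ice-cold 20 mM formic acid and counted with yttrium silicate SPA beads. EC50 given; Emax as % of maximal tryptophan response at 10 mM.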

[2] = biological target: T2, Probable G-protein coupled receptor 142 (Homo sapiens, UniProt Q7Z601); experiment: Agonist activity at human GPR142 expressed in HEK293 cells assessed as inositol phosphate accumulation using [3H]-inositol after 1 hr by scintillation counting; assay type: functional, cell-based
T2 sequence (Q7Z601 whole entry): T1 sequence (whole entry)
Method in brief: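 HEK293 cells plated at 25,000/well, next day (80–90% confluent) transfected with 100 ng receptor plasmid per well by Lipofectamine; after 6 h switched to inositol-free DMEM/10% dialyzed FCS with 1 µCi/mL [3H]-inositol overnight. Washed in HBSS, then compound dilutions (DMSO) in HBSS/0.01% BSA plus 10 mM LiCl, 37 °C, 1 h. Lysed in ice-cold 20 mM formic acid, 4 °C 5 h, then yttrium silicate SPA beads, scintillation counting. Emax as % of maximal response to 10 mM tryptophan.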

[3] = Induction of insulin secretion in mouse pancreatic islets in presence of 16.7 mM of glucose relative to control; assay type: functional; details: Pancreatic islet
Method in brief: (§1)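 Isolated mouse islets stimulated in 16.7 mM glucose with 0.625% HSA and 1% DMSO; insulin secretion measured, Emax reported as percentage.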

CYP3A4 = CYP3A4 (Homo sapiens, UniProt P08684); experiment: Inhibition of CYP3A4 at 3 uM; assay type: ADME
Sequence of CYP3A4 (P08684 whole entry): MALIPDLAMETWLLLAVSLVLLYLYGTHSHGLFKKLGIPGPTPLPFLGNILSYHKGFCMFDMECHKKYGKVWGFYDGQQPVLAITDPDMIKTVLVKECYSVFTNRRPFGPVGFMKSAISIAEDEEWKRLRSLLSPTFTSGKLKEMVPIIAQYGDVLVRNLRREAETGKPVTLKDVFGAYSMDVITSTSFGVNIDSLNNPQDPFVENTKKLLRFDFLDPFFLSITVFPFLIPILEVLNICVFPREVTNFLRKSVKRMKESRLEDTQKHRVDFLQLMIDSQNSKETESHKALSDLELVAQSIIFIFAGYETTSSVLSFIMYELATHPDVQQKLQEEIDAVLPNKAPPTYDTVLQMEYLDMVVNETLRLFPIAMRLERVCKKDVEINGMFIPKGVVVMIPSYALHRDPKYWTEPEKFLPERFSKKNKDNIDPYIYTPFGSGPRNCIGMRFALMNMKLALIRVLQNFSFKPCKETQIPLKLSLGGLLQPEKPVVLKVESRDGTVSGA

CYP2D6 = CYP2D6 (Homo sapiens, UniProt P10635); experiment: Inhibition of CYP2D6 at 3 uM; assay type: ADME
Sequence of CYP2D6 (P10635 whole entry): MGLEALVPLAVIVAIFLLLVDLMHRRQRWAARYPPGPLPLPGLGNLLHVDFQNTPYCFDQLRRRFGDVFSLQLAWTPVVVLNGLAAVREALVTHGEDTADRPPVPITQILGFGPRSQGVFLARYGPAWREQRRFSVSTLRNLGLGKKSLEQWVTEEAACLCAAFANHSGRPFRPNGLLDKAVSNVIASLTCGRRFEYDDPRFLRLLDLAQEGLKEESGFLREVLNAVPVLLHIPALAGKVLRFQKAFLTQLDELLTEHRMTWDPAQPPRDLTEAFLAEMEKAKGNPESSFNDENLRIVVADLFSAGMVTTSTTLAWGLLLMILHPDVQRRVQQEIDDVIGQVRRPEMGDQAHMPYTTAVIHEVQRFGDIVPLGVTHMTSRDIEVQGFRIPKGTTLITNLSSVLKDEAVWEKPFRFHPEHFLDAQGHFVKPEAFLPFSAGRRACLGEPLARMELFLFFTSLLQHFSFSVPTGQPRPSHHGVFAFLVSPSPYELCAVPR

[4] = biological target: T2, Probable G-protein coupled receptor 142; experiment: Agonist activity at human GPR142 expressed in HEK293 cells assessed as inositol phosphate accumulation using [3H]-inositol after 1 hr by scintillation counting in presence of human serum; assay type: functional, cell-based
Method in brief: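 Same transfected HEK293 [3H]-inositol IP accumulation protocol as buffer assay, but compound incubation (10 mM LiCl, 37 °C, 1 h) run in 100% human serum instead of HBSS/0.01% BSA. Formic acid lysis, SPA bead scintillation read-out. Emax expressed as % of maximal 10 mM tryptophan response.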

[5] = Induction of insulin secretion in mouse pancreatic islets in presence of 16.7 mM of glucose; assay type: functional; details: Pancreatic islet; method in brief: as §1
[6] = biological target: T1, Probable G-protein coupled receptor 142 (Homo sapiens); experiment: Agonist activity at human GPR142 expressed in HEK293 cells assessed as inositol phosphate accumulation using [3H]-inositol after 1 hr by scintillation counting in presence of human serum relative to tryptophan; assay type: functional, cell-based
Method in brief: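 Transiently transfected HEK293 cells were labelled overnight with 1 µCi/mL tritiated inositol, then given graded compound in 100% human serum (in place of HBSS/0.01% BSA) with 10 mM LiCl for 1 h at 37 °C. Lysis was in ice-cold 20 mM formic acid, with SPA-bead scintillation read-out. EC50 given; Emax as % of maximal tryptophan response.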

[7] = biological target: T3, Probable G-protein coupled receptor 142 (Mus musculus, UniProt Q7TQN9); experiment: Agonist activity at mouse GPR142 assessed as inositol phosphate accumulation; assay type: functional
T3 sequence (Q7TQN9 whole entry): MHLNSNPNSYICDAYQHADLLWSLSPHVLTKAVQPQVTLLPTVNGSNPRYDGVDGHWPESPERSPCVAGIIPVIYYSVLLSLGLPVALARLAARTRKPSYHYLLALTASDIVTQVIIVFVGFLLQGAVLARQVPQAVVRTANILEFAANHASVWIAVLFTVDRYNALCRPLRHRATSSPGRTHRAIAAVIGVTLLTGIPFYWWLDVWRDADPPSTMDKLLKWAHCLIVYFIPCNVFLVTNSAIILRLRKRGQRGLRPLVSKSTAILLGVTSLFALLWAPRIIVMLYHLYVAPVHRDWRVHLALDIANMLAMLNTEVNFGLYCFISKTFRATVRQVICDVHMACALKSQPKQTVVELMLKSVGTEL

[8] = Volume of distribution at steady state in rat at 0.5 mg/kg, iv; assay type: ADME, organism-based; parameters: dose 0.5 mg/kg, route intravenous; details: in vivo, read-out: Vdss
Method in brief: (§2)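 Rats dosed iv at 0.5 mg/kg; clearance, steady-state volume of distribution and mean residence time derived.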

Cytochrome P450 2D6 = Cytochrome P450 2D6 (Homo sapiens, UniProt P10635); experiment: Inhibition of CYP2D6; assay type: ADME
Sequence of Cytochrome P450 2D6 (P10635 whole entry): as the sequence (P10635 whole entry) above

[9] = Half life in rat hepatocytes; assay type: ADME, cell-based, Liver, Hepatocyte
Rattus norvegicus = experiment: Clearance in rat at 0.5 mg/kg, iv; assay type: ADME, organism-based; parameters: dose 0.5 mg/kg, route intravenous; details: in vivo; method in brief: as §2
Cytochrome P450 2C9 = Cytochrome P450 2C9 (Homo sapiens, UniProt P11712); experiment: Inhibition of CYP2C9; assay type: ADME
Sequence of Cytochrome P450 2C9 (P11712 whole entry): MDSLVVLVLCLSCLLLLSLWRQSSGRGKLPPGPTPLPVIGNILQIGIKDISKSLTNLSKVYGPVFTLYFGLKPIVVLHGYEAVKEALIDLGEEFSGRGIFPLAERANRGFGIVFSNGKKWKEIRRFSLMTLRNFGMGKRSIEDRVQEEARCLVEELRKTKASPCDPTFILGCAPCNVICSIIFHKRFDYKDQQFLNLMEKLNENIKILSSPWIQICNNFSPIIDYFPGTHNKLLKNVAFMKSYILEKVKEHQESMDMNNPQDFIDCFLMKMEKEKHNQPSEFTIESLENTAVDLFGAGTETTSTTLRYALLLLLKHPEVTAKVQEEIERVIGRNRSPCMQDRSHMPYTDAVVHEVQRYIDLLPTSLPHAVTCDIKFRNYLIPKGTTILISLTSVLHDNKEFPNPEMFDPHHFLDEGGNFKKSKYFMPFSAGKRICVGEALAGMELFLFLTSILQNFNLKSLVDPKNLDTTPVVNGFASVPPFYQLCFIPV

Cytochrome P450 3A4 = Cytochrome P450 3A4 (Homo sapiens, UniProt P08684); experiment: Inhibition of CYP3A4; assay type: ADME
Sequence of Cytochrome P450 3A4 (P08684 whole entry): as the sequence (P08684 whole entry) above

Hepatocyte = experiment: Clearance in rat hepatocytes assessed per 10^-6 cells; assay type: ADME, cell-based
[10] = Oral bioavailability in rat at 2 mg/kg; assay type: ADME, organism-based; details: in vivo
Method in brief: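 Rats given 2.0 mg/kg po; bioavailability (%F) determined against iv dosing at 0.5 mg/kg.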

[11] = Metabolic stability in rat liver microsomes assessed as compound remaining after 30 mins; assay type: ADME, Microsome; details: read-out: Stability
Method in brief: (§3)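 Human or rat liver microsomes incubated with compound for 30 min; percent parent remaining quantified by LC/MS in a high-throughput format.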

[12] = Mean residence time in rat at 0.5 mg/kg, iv; assay type: ADME, organism-based; parameters: dose 0.5 mg/kg, route intravenous; details: in vivo; method in brief: as §2
[13] = Metabolic stability in human liver microsomes assessed as compound remaining after 30 mins; assay type: ADME, Microsome; details: read-out: Stability; method in brief: as §3

| Compound | Emax [1] [%] | pEC50 [2] | inhibition at 3 µM (CYP3A4) [%] | inhibition at 3 µM (CYP2D6) [%] | further results |
| --- | --- | --- | --- | --- | --- |
| N[C@@H](Cc1ccc(F)cc1)C(=O)Nc1cc(-c2ccncc2)c[nH]c1=O | 102 | 5.38 |  |  |  |
| O=C(Nc1cc(-c2ccncc2)c[nH]c1=O)[C@H](Cc1ccccc1)NCc1cscn1 | 120 | 7.03 | 97 | 95 | Emax [3]: 88%; pEC50 [4]: 6.30; pEC50 [5]: 5.57; Emax [6]: 100% |
| O=C(Nc1cccc(-c2cc[nH]n2)c1)[C@H](Cc1ccccc1)NCc1cscn1 |  | 7.17 | 59 | 36 |  |
| Nc1cc(-c2cccc(NC(=O)[C@H](Cc3ccccc3)NCc3cscn3)c2)ccn1 |  | 6.68 | 38 | 42 |  |
| COc1ccc(C[C@H](N)C(=O)Nc2cc(-c3ccncc3)c[nH]c2=O)cc1 | 40 | 4.60 |  |  |  |
| O=C(CCc1ccccc1)Nc1cc(-c2ccncc2)c[nH]c1=O |  | < 4.48 |  |  |  |
| N#Cc1ccc(C[C@H](N)C(=O)Nc2cc(-c3ccncc3)c[nH]c2=O)cc1 | 79 | 5.34 |  |  |  |
| Cc1cc(-c2cccc(NC(=O)[C@H](Cc3ccccc3)NCc3cscn3)c2)ccn1 |  | 7.28 | 63 | 74 |  |
| O=C(Nc1cc(-c2ccncc2)c[nH]c1=O)[C@H](Cc1ccccc1)NCCc1ccccc1 | 67 | 6.11 |  |  |  |
| Cn1cc(-c2c[nH]c(=O)c(NC(=O)[C@H](Cc3ccccc3)NCc3cscn3)c2)cn1 |  | 6.64 | 24 | 21 |  |
| O=C(Nc1cc(-c2ccncc2)c[nH]c1=O)[C@H](Cc1ccccc1)NCC1CC1 | 106 | 6.12 |  |  |  |
| Cn1cc(-c2cccc(NC(=O)[C@H](Cc3ccccc3)NCc3cscn3)c2)cn1 |  | 6.74 | 36 | 42 |  |
| O=C(Nc1cc(-c2ccn[nH]2)c[nH]c1=O)[C@H](Cc1ccccc1)NCc1cscn1 |  | 6.70 | 18 | 29 |  |
| COc1cc(NC(=O)[C@H](Cc2ccccc2)NCc2cscn2)cc(-c2ccncc2)c1 |  | 7.28 |  |  | pEC50 [4]: 6.09 |
| O=C(Nc1nccc(-c2ccncc2)n1)[C@H](Cc1ccccc1)NCc1cscn1 |  | 6.44 |  |  | pEC50 [4]: 6.54 |
| N[C@@H](Cc1ccccc1Cl)C(=O)Nc1cc(-c2ccncc2)c[nH]c1=O | 42 | < 4.48 |  |  |  |
| CC(=O)N[C@@H](Cc1ccccc1)C(=O)Nc1cc(-c2ccncc2)c[nH]c1=O |  | < 4.48 |  |  |  |
| N[C@H](Cc1ccccc1)C(=O)Nc1cc(-c2ccncc2)c[nH]c1=O | 93 | 4.89 |  |  |  |

| Compound | Emax [1] [%] | pEC50 [2] | inhibition at 3 µM (CYP3A4) [%] | inhibition at 3 µM (CYP2D6) [%] | further results |
| --- | --- | --- | --- | --- | --- |
| Cn1ccc(-c2cccc(NC(=O)[C@H](Cc3ccccc3)NCc3cscn3)c2)n1 |  | 5.72 | 30 | 12 |  |
| COc1ccc(-c2ccncc2)cc1NC(=O)[C@H](Cc1ccccc1)NCc1cscn1 |  | 7.05 |  |  | pEC50 [4]: 6.00 |
| N[C@@H](Cc1ccc(Cl)cc1)C(=O)Nc1cc(-c2ccncc2)c[nH]c1=O | 105 | 5.42 |  |  |  |
| NCC(=O)Nc1cc(-c2ccncc2)c[nH]c1=O |  | < 4.48 |  |  |  |
| N[C@@H](Cc1cccc(Cl)c1)C(=O)Nc1cc(-c2ccncc2)c[nH]c1=O | 50 | < 4.48 |  |  |  |
| O=C(Nc1cccc(-c2ccccc2)c1)[C@H](Cc1ccccc1)NCc1cscn1 |  | 6.19 | 57 | 46 |  |
| N[C@@H](CC1CCCCC1)C(=O)Nc1cc(-c2ccncc2)c[nH]c1=O | 30 | < 4.48 |  |  |  |
| O=C(Nc1cccc(-c2ccncc2)c1)[C@H](Cc1ccccc1)NCc1cscn1 |  | 7.17 | 97 | 95 | pEC50 [4]: 6.01 |
| COc1ccc(NC(=O)[C@H](Cc2ccccc2)NCc2cscn2)cc1-c1ccncc1 |  | 6.62 |  |  | pEC50 [4]: 6.01 |
| O=C(Nc1cc(-c2ccncc2)c[nH]c1=O)[C@H](Cc1ccccc1)NCc1ccccc1 | 97 | 6.08 |  |  |  |
| O=C(Nc1cccc(-c2cn[nH]c2)c1)[C@H](Cc1ccccc1)NCc1cscn1 |  | 6.74 | 82 | 90 |  |
| N[C@H](C(=O)Nc1cc(-c2ccncc2)c[nH]c1=O)c1ccccc1 |  | < 4.48 |  |  |  |
| N[C@@H](Cc1ccccc1)C(=O)Nc1cc(-c2ccncc2)c[nH]c1=O | 115 | 5.32 |  |  | pEC50 [7]: 5.85 |
| Cc1ccc(C[C@H](N)C(=O)Nc2cc(-c3ccncc3)c[nH]c2=O)cc1 | 73 | 5.18 |  |  |  |
| O=C(Nc1ccccc1)[C@H](Cc1ccccc1)NCc1cscn1 |  | 5.48 | 24 | 36 |  |
| O=C(O)c1cc(NC(=O)[C@H](Cc2ccccc2)NCc2cscn2)cc(-c2ccncc2)c1 |  | 6.96 |  |  | Vd [8]: 0.5 L/kg; pIC50 (Cytochrome P450 2D6): < 4.52; half-life [9]: 39 min; clearance (Rattus norvegicus): 2.9 L/h/kg; pIC50 (Cytochrome P450 2C9): < 4.52; pIC50 (Cytochrome P450 3A4): < 4.52; CLH (Hepatocyte): 18 µL/min; pEC50 [4]: 6.32; bioavailability [10]: 0%; remaining at 0.5 h [11]: 74%; MRT [12]: 12 min |
| Cc1cc(-c2c[nH]c(=O)c(NC(=O)[C@H](Cc3ccccc3)NCc3cscn3)c2)ccn1 | 90 | 7.17 | 22 | 20 | Vd [8]: 0.75 L/kg; pIC50 (Cytochrome P450 2D6): < 4.52; remaining at 0.5 h [13]: 10%; clearance (Rattus norvegicus): 2.6 L/h/kg; pIC50 (Cytochrome P450 3A4): < 4.52; pEC50 [4]: 6.54; bioavailability [10]: 19%; remaining at 0.5 h [11]: 11%; MRT [12]: 18 min; Emax [6]: 97% |
